Results published in ChEMBL document CHEMBL4373735, “N-alkyl-hydroxybenzoyl anilide hydroxamates as dual inhibitors of HDAC and HSP90, downregulating IFN-γ induced PD-L1 expression” (Eur J Med Chem, 2020).
pIC50: −log10 of the molar value.

Experiments:
Histone deacetylase = type: cell-based, Homo sapiens; conditions: hela
[1] = target: Heat shock protein HSP 90-alpha (Homo sapiens, UniProt P07900); assay: Inhibition of FITC-geldanamycin binding to recombinant human full-length C-terminal His-tagged HSP90alpha expressed in Escherichia coli after 3 hrs by fluorescence polarization assay
A549 = assay: Antiproliferative activity against human A549 cells assessed as cell growth inhibition after 48 hrs by sulforhodamine B assay; type: functional
In short: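 Cells seeded at 5000/well overnight; baseline plate fixed with 10% TCA at time of compound addition (T0). Treated with DMSO or graded doses for 48 h, fixed with 10% TCA, stained with 0.4% (w/v) SRB in 1% acetic acid, washed with 1% acetic acid, dye solubilised in 10 mM Trizma base, absorbance at 515 nm. GI50 from T0-corrected growth; at least three independent experiments, SD reported.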

NCI-H1975 = assay: cells; type: functional; conditions: Homo sapiens, NCI-H1975, 48 h
HCT-116 = assay: cells; type: functional; conditions: Homo sapiens, HCT-116, 48 h
Histone deacetylase 1 = Histone deacetylase 1 (Homo sapiens, UniProt Q13547); assay: Inhibition of HDAC1 (unknown origin)
cells = type: ADME, cell-based; conditions: Homo sapiens, SC9
Homo sapiens = organism: Homo sapiens; assay: Selectivity ratio of IC50 for HDAC1 (unknown origin) to IC50 for HDAC6 (unknown origin)

Sequence of Histone deacetylase 1 (Q13547 whole entry): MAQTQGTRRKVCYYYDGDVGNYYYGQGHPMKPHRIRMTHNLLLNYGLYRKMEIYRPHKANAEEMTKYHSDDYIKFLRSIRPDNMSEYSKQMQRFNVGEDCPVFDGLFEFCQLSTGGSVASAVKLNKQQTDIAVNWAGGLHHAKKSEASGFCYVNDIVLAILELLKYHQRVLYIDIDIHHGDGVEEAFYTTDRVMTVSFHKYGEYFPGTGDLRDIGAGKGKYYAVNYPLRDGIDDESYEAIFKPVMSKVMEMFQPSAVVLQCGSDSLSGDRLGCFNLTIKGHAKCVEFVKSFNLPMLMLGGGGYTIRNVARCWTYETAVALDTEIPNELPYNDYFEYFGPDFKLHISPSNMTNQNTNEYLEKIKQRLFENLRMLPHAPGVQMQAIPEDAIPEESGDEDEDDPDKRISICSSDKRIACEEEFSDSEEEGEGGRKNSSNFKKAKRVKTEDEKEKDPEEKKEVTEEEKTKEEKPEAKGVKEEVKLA

Row | Compound | pIC50 (Histone deacetylase) | pIC50 [1] | GI50 (A549; Homo sapiens, A549, 48 h) | GI50 (NCI-H1975) | GI50 (HCT-116) | pIC50 (Histone deacetylase 1) | pIC50 (cells) | GI50 (A549) | Ratio IC50 (Homo sapiens)
1 | CC(C)c1cc(C(=O)N(C)c2ccc(NC(=O)CCCCCC(=O)NO)cc2)c(O)cc1O | 6.41 | 6.77 | 2830 nM | 690 nM | 3780 nM | – | – | – | –
2 | CC(C)c1cc(C(=O)N(c2ccc(NC(=O)CCCCCCC(=O)NO)cc2)C(C)C)c(O)cc1O | < 6.00 | < 6.00 | > 10000 nM | > 10000 nM | > 10000 nM | – | – | – | –
3 | O=C(CCCCC[C@@H](NC(=O)c1ccccc1)C(=O)Nc1ccc2ncccc2c1)NO | – | – | – | – | – | 8.46 | 7.05 | – | –
4 | O=C(CCCCC[C@@H](NC(=O)c1ccccc1)C(=O)Nc1ccccc1)NO | – | – | – | – | – | 7.92 | 7.14 | – | –
5 | CC(C)c1cc(C(=O)Nc2cccc(NC(=O)CCCCCCC(=O)NO)c2)c(O)cc1O | 6.98 | < 6.00 | > 10000 nM | > 10000 nM | 6230 nM | – | – | – | –
6 | CC(C)c1cc(C(=O)N(C)c2ccc(NC(=O)CCCCCCCCC(=O)NO)cc2)c(O)cc1O | 6.17 | – | 1080 nM | 210 nM | 590 nM | – | – | – | –
7 | CC(C)c1cc(C(=O)N(C)c2cccc(NC(=O)CCCCCCC(=O)NO)c2)c(O)cc1O | 6.68 | 6.52 | 2300 nM | 1660 nM | 1170 nM | – | – | – | –
8 | O=C(CCCCCCC(=O)Nc1ccccc1)NO [VORINOSTAT] | – | < 6.30 | – | – | – | – | – | 1020 nM | –
9 | CCN(C(=O)c1cc(C(C)C)c(O)cc1O)c1cccc(NC(=O)CCCCCCC(=O)NO)c1 | 6.90 | 6.84 | 1590 nM | 940 nM | 1120 nM | – | – | – | –
10 | C=CCNC1=C2C[C@@H](C)C[C@H](OC)[C@H](O)[C@@H](C)/C=C(\C)[C@H](OC(N)=O)[C@@H](OC)/C=C\C=C(/C)C(=O)NC(=CC1=O)C2=O (stereo in doubt) [TANESPIMYCIN] | < 6.00 | – | 7.5 nM | 160 nM | 340 nM | – | – | – | –
11 | CC(C)c1cc(C(=O)Nc2ccccc2NC(=O)CCCCCCC(=O)NO)c(O)cc1O | < 6.00 | < 6.00 | > 10000 nM | > 10000 nM | 4920 nM | – | – | – | –
12 | O=C(CCCCCCC(=O)Nc1ccc(-c2cn(Cc3ccc(F)cc3)nn2)cc1)NO | – | – | – | – | – | – | – | – | 51
13 | CC(C)c1cc(C(=O)Nc2ccc(NC(=O)CCCCCCC(=O)NO)cc2)c(O)cc1O | 6.38 | < 6.00 | > 10000 nM | > 10000 nM | 5430 nM | – | – | – | –
14 | CCN(C(=O)c1cc(C(C)C)c(O)cc1O)c1ccc(NC(=O)CCCCCCC(=O)NO)cc1 | 6.34 | 6.73 | 5630 nM | 1380 nM | 3560 nM | – | – | – | –
